Sampled rows, rich in hits. Any-hit rate of the full collection: about 3.1%.
GPR7 antag – blocks human GPR7 receptor signaling; P48145; GPR7-expressing cells, fluorescence antagonist assay; inhibition, % at 4.4 µM; hit rate 1.1% among 290,000; AID 1861; in the data active = inhibition above about 16%, passing the limit was not always enough;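 also: cells stimulated with the agonist NPW; 0% = agonist with vehicle and 100% = vehicle without agonist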
OX1R antag-1 – antagonists of human orexin 1 receptor (OX1R); O43613; OX1R-expressing cells, FRET antagonist read-out; inhibition, % at 6.6 µM; hit rate 1.8% among 330,000; AID 485270; in the data active = inhibition mostly above about 38%, no sharp cut-off; inactive = mostly below about 40%;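 also: 0% = agonist challenge alone and 100% = reference antagonist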
Target sequence (O43613 whole entry, looked up): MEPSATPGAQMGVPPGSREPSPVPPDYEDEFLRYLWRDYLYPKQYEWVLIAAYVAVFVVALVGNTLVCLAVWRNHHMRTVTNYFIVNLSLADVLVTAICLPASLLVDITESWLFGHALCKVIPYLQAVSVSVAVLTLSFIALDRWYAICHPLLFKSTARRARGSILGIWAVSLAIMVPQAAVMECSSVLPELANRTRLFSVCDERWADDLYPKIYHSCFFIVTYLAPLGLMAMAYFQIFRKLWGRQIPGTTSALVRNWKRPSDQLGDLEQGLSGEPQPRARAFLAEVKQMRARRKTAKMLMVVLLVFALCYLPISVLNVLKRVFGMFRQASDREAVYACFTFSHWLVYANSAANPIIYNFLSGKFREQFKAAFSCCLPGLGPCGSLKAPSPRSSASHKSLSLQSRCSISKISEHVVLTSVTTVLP
CHO parental Ca – counter-screen for OX1R antagonists: effect in parental CHO cells; parental CHO-K1, ATP-induced calcium, Fluo-8 fluorescence; inhibition, % at 5.6 µM; hit rate 0.63% among 330,000; AID 463079;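 active = inhibition above that plate's mean sample inhibition plus 3 SD, cut at about 26% in these data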;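 also: 0% = ATP-challenged DMSO wells and 100% = DMSO wells without ATP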
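Measured by: calcium-sensitive Fluo-8 fluorescence / Test system: CHO parental line / Controls: ATP-challenged DMSO wells low, unchallenged DMSO wells high / Measure: % inhibition / Compound: single nominal dose of 5.6 µM per compound / Replicates: single well per compound, no replicates / Reagent: ATP as calcium-mobilizing challenge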
GalR3 antag – blocks the human galanin receptor 3; hit rate 0.44% among 360,000; HEK293 GalR3-CNG cAMP membrane potential fluorescence; galR3 body fused to GalR1 C-terminus; AID 651719; O60755; inhibition, % at 3 µM;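 active = inhibition above the screen-wide average plus 3 SD, cut at about 13% in these data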;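 also: forskolin and galanin both at EC90 stimulate the cells; cAMP rise reported by CNG channel membrane potential dye signal; 0% = forskolin plus galanin with DMSO and 100% = forskolin alone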
OX1R antag-2 – blocks the human orexin 1 receptor; O43613; CHO/OX1R cells, Fluo-8 calcium fluorescence, orexin A; inhibition, % at 5 µM; hit rate 0.43% among 330,000;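 active = inhibition above its plate's threshold, mean inhibition of all tested compounds on the plate plus 3 SD, cut at about 37% in these data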;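 also: 0% = orexin A challenge wells and 100% = SB-334867-A antagonist wells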
OX1R Fluo8 conf – OX1R (human) antagonism, confirmed; shares compounds with OX1R antag-2; CHO/OX1R cells, orexin A calcium Fluo-8 fluorescence; inhibition, % at 5 µM; hit rate 38% among 1,100; AID 492963; in the data active = inhibition above about 29%;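 also: 0% = agonist challenge alone and 100% = reference antagonist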
CHO Ca triplic – counter-screen: parental CHO calcium response change, triplicate. shares compounds with OX1R antag-2. parental CHO-K1, ATP-induced calcium, Fluo-8 fluorescence. inhibition, % at 5.6 µM. hit rate 9.3% among 1,100;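 active = inhibition above a per-plate limit, the mean inhibition of that plate's test compounds plus 3 SD, cut at about 25% in these data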;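 also: 0% = ATP challenge with DMSO and 100% = DMSO without ATP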
OX1R HTRF conf – OX1R (human) antagonism, HTRF confirmed; inhibition, % at 6.6 µM; OX1R-expressing cells, HTRF antagonist assay; hit rate 49% among 1,800; shares compounds with OX1R antag-1; AID 492964; in the data active = inhibition above about 55%;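 also: CHO cells expressing OX1R stimulated with orexin A at about EC80; 0% = agonist challenge alone and 100% = reference antagonist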
CHO-K1 HTRF – signal in parental CHO-K1 cells, OX1R antagonist counter-screen; shares compounds with OX1R antag-1; HTRF counterscreen; inhibition, % at 6.6 µM; hit rate 48% among 1,800; AID 493232; in the data active = inhibition above about 17%;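 also: 0% = agonist challenge with vehicle and 100% = vehicle alone without agonist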
The depositor's hits bear a star.

For COc1cccc(/C=C2/Sc3ccc(C(=O)NC4CC4)cc3NC2=O)c1 the results were GalR3 antag -2.7.
`COc1ccc(Nc2nnc(SCC(=O)NC3CCCC3)s2)cc1` gave GalR3 antag -6.2.
C/C(=N\Nc1cccc([N+](=O)[O-])c1)c1ccccc1O was read as GPR7 antag 0.0, OX1R antag-1 76.4*, CHO parental Ca -9.8, GalR3 antag -5.5, OX1R antag-2 28.0, OX1R Fluo8 conf 2.1, CHO Ca triplic 12.5, OX1R HTRF conf 47.0 and CHO-K1 HTRF 7.0.
`CCOc1ncccc1C(=O)NCC1COc2ccccc2O1` (configuration not stated) gave GPR7 antag -14.9, OX1R antag-1 80.8*, CHO parental Ca -24.4, GalR3 antag -3.9, OX1R antag-2 29.6, OX1R Fluo8 conf 26.8, CHO Ca triplic -2.4, OX1R HTRF conf 69.5* and CHO-K1 HTRF 0.2.
`O=[N+]([O-])c1ccc(O)c(/C=N/Nc2ccccc2Cl)c1` gave GPR7 antag -10.1, OX1R antag-1 80.7*, CHO parental Ca 17.8, GalR3 antag -3.2, OX1R antag-2 34.7, OX1R Fluo8 conf 37.1*, CHO Ca triplic 14.2, OX1R HTRF conf 84.4* and CHO-K1 HTRF 11.4.
COc1ccc(CN(C(=O)CN2C(=O)C(C)Oc3ccccc32)C2CCCC2)c(OC)c1 (configuration not stated) was read as GPR7 antag -5.6, OX1R antag-1 83.7*, CHO parental Ca -28.8, OX1R antag-2 59.0*, OX1R Fluo8 conf 24.2, CHO Ca triplic -12.9, OX1R HTRF conf 76.7* and CHO-K1 HTRF 3.8.
`Cc1cc(N/N=C/c2ccccc2O)nc(-c2ccccc2O)n1` gave GPR7 antag 1.9, OX1R antag-1 90.1*, CHO parental Ca 24.9, GalR3 antag -11.8, OX1R antag-2 54.2*, OX1R Fluo8 conf 9.3, CHO Ca triplic 1.0, OX1R HTRF conf 21.6 and CHO-K1 HTRF 4.7.
For COc1ccc2nc(NC(=O)c3ccc(F)cc3)sc2c1 the results were GPR7 antag -14.9, OX1R antag-1 30.3, CHO parental Ca -18.5, GalR3 antag -11.5 and OX1R antag-2 -16.9.
For Cc1c(C(=O)Nc2ccc(N3CCOCC3)cc2)oc2ccccc12 the results were GPR7 antag 0.1, OX1R antag-1 99.7*, CHO parental Ca 1.0, GalR3 antag -5.5, OX1R antag-2 73.2*, OX1R Fluo8 conf 73.4*, CHO Ca triplic 6.4, OX1R HTRF conf 90.1* and CHO-K1 HTRF 14.6.
For Cc1ccn2cc(C(=O)Nc3ccc4c(c3)OCCO4)nc2c1 the results were GPR7 antag -12.4, OX1R antag-1 87.6*, CHO parental Ca -23.8, GalR3 antag -2.4, OX1R antag-2 39.6, OX1R Fluo8 conf 9.5, CHO Ca triplic -1.3, OX1R HTRF conf 74.5* and CHO-K1 HTRF 8.9.
For O=C(Cc1coc2ccc3ccccc3c12)NCc1ccccc1 the results were GPR7 antag 0.4, OX1R antag-1 26.8, CHO parental Ca -16.1, GalR3 antag -8.2 and OX1R antag-2 -13.8.
Screening CC(=O)Nc1ccc(NC(=O)CSc2ccc(-c3cccs3)nn2)cc1 returned GPR7 antag 1.3, OX1R antag-1 19.9, CHO parental Ca 0.3, GalR3 antag -0.2 and OX1R antag-2 -3.1.
For C=CCSC1=C(C#N)C(c2ccccc2Cl)C(C(=O)c2cccs2)C(O)(C(F)(F)F)N1 (configuration not stated) the results were GPR7 antag -3.4, OX1R antag-1 103.6*, CHO parental Ca -20.9, GalR3 antag -1.8, OX1R antag-2 41.8*, OX1R Fluo8 conf 79.0*, CHO Ca triplic -12.8, OX1R HTRF conf 88.7* and CHO-K1 HTRF 7.5.
Screening O=C(NCCCn1ccnc1)c1ccc(Cl)cc1[N+](=O)[O-] returned GPR7 antag -17.2, OX1R antag-1 32.1, CHO parental Ca -10.2, GalR3 antag -4.0 and OX1R antag-2 -12.2.
